In ChEMBL document CHEMBL3526018, “Metabolites of PPI-2458, a selective, irreversible inhibitor of methionine aminopeptidase-2: structure determination and in vivo activity” (Drug Metab Dispos, 2013):
Active and inactive are the calls of the source. The calls are words filed in the database; no cut-off is given here.

How the values were obtained:
[1] = test system: Rattus norvegicus; test: Inhibition of MetAP2 level in Sprague-Dawley rat lymph nodes assessed as free enzyme level at 0.3 mg/kg, po by ELISA; type: functional, organism-based; set-up: dose 0.3 mg/kg
Summary of the method: (§1)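 Male Sprague-Dawley rats (200-225 g, n=3 per group) were dosed once IV at 0.3 mg/kg or PO at 0.3 or 3.0 mg/kg, in 11% HPCD in water. Blood, liver, lung, thymus and pooled non-mesenteric lymph nodes were taken at ~24 h and lysed or homogenized with NP-40. Free MetAP2 was measured by ELISA and expressed as % of vehicle.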

[2] = test system: Rattus norvegicus; test: Inhibition of MetAP2 level in Sprague-Dawley rat lung assessed as free enzyme level at 3 mg/kg, po by ELISA; type: functional, organism-based; set-up: dose 3 mg/kg; summary of the method: as §1
[3] = target: Methionine aminopeptidase 2 (Homo sapiens) (UniProt P50579); test: Inhibition of human MetAP2 activity after end of experiment; set-up: scale not given: the % may be the effect or the level left
[4] = Retention time in mouse liver microsomes treated with at 5 mM PPI-2458 by LC/MS analysis; type: ADME; conditions: 5000 µM
Summary of the method: (§2)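 Liver microsomes (pooled male/female) in 100 mM KPO4 pH 7.4 with PPI-2458 (5 mM stock), pre-incubated 5 min at 37°C, then 10 mM NADPH added; 20 min at 37°C with shaking. Time-zero and no-NADPH controls. Quenched with CH3CN; supernatant dried and redissolved in water. Analysed by LC-MS, ESI+ full scan 300–800 amu, C18 column, 10→50% B gradient.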

[5] = Retention time in monkey liver microsomes treated with at 5 mM PPI-2458 by LC/MS analysis; type: ADME, Macaca mulatta; conditions: rhesus monkey, 5000 µM; summary of the method: as §2
[6] = test system: Rattus norvegicus; test: Inhibition of MetAP2 level in Sprague-Dawley rat thymus assessed as free enzyme level at 0.3 mg/kg, iv by ELISA; type: functional, organism-based; set-up: dose 0.3 mg/kg; summary of the method: as §1
[7] = test system: Rattus norvegicus; test: Inhibition of MetAP2 level in Sprague-Dawley rat lung assessed as free enzyme level at 0.3 mg/kg, iv by ELISA; type: functional, organism-based; set-up: dose 0.3 mg/kg; summary of the method: as §1
[8] = test system: Rattus norvegicus; test: Inhibition of MetAP2 level in Sprague-Dawley rat whole blood assessed as free enzyme level at 0.3 mg/kg, po by ELISA; type: functional, organism-based; set-up: dose 0.3 mg/kg; summary of the method: as §1
[9] = test system: Rattus norvegicus; test: Inhibition of MetAP2 level in Sprague-Dawley rat liver assessed as free enzyme level at 0.3 mg/kg, iv by ELISA; type: functional, organism-based; set-up: dose 0.3 mg/kg; summary of the method: as §1
[10] = test system: Liver microsome; test: Retention time in dog liver microsomes treated with at 5 mM PPI-2458 by LC/MS analysis; type: ADME, Canis lupus familiaris; conditions: 5000 µM; summary of the method: as §2
[11] = test system: Rattus norvegicus; test: Inhibition of MetAP2 level in Sprague-Dawley rat lung assessed as free enzyme level at 0.3 mg/kg, po by ELISA; type: functional, organism-based; set-up: dose 0.3 mg/kg; summary of the method: as §1
[12] = test system: Rattus norvegicus; test: Inhibition of MetAP2 level in Sprague-Dawley rat lymph nodes assessed as free enzyme level at 0.3 mg/kg, iv by ELISA; type: functional, organism-based; set-up: dose 0.3 mg/kg; summary of the method: as §1
[13] = test system: Liver microsome; test: Retention time in rat liver microsomes treated with at 5 mM PPI-2458 by LC/MS analysis; type: ADME; conditions: 5000 µM; summary of the method: as §2
[14] = test system: Rattus norvegicus; test: Inhibition of MetAP2 level in Sprague-Dawley rat thymus assessed as free enzyme level at 0.3 mg/kg, po by ELISA; type: functional, organism-based; set-up: dose 0.3 mg/kg; summary of the method: as §1
[15] = target: Methionine aminopeptidase 2 (Homo sapiens) (UniProt P50579); test: Inhibition of human MetAP2 assessed as remaining enzyme activity after 8 hrs; set-up: concentration or dose not given beside the values
Summary of the method: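 The hMetAP2 assay follows the fraction of active enzyme remaining during an 8 h incubation with inhibitor, relative to an enzyme-only control.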

[16] = test system: Rattus norvegicus; test: Inhibition of MetAP2 level in Sprague-Dawley rat liver assessed as free enzyme level at 3 mg/kg, po by ELISA; type: functional, organism-based; set-up: dose 3 mg/kg; summary of the method: as §1
[17] = test system: Rattus norvegicus; test: Inhibition of MetAP2 level in Sprague-Dawley rat whole blood assessed as free enzyme level at 0.3 mg/kg, iv by ELISA; type: functional, organism-based; set-up: dose 0.3 mg/kg; summary of the method: as §1
[18] = test system: Rattus norvegicus; test: Inhibition of MetAP2 level in Sprague-Dawley rat thymus assessed as free enzyme level at 3 mg/kg, po by ELISA; type: functional, organism-based; set-up: dose 3 mg/kg; summary of the method: as §1
[19] = test system: Rattus norvegicus; test: Inhibition of MetAP2 level in Sprague-Dawley rat whole blood assessed as free enzyme level at 3 mg/kg, po by ELISA; type: functional, organism-based; set-up: dose 3 mg/kg; summary of the method: as §1
[20] = test system: Liver microsome; test: Retention time in human liver microsomes treated with at 5 mM PPI-2458 by LC/MS analysis; type: ADME; conditions: 5000 µM; summary of the method: as §2
[21] = test system: Rattus norvegicus; test: Inhibition of MetAP2 level in Sprague-Dawley rat liver assessed as free enzyme level at 0.3 mg/kg, po by ELISA; type: functional, organism-based; set-up: dose 0.3 mg/kg; summary of the method: as §1
[22] = test system: Rattus norvegicus; test: Inhibition of MetAP2 level in Sprague-Dawley rat lymph nodes assessed as free enzyme level at 3 mg/kg, po by ELISA; type: functional, organism-based; set-up: dose 3 mg/kg; summary of the method: as §1

Methionine aminopeptidase 2 (Homo sapiens), sequence (P50579 2-478 limits assumed): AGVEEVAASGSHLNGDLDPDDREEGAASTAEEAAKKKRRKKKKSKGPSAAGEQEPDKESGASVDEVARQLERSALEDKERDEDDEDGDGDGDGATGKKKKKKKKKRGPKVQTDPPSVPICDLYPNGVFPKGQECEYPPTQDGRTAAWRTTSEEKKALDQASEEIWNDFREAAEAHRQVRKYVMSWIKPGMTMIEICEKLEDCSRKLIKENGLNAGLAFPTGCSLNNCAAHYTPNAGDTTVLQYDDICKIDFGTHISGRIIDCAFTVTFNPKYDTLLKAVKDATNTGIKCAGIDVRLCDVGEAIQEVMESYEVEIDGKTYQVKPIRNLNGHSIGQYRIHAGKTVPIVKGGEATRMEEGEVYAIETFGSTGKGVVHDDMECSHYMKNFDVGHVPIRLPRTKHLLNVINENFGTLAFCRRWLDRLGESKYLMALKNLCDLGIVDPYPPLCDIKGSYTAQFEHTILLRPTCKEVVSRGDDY

Compound	Retention_time [4] [min]	Retention_time [5] [min]	Retention_time [10] [min]	Retention_time [13] [min]	Activity [15] [%]	Retention_time [20] [min]	inhibition [1]	inhibition [2]	inhibition [6]	inhibition [7]	inhibition [8]	inhibition [9]	inhibition [11]	inhibition [12]	inhibition [14]	inhibition [16]	inhibition [17]	inhibition [18]	inhibition [19]	inhibition [21]	other results
CO[C@@H]1[C@H](OC(=O)N[C@@H](C(N)=O)C(C)C)CC[C@]2(CO2)[C@H]1[C@@]1(C)O[C@@H]1C[C@@H]1OC1(C)C	20.1	20.1	20.1	20.1	58	20.1	inactive	Active	Active	Active	inactive	Active	inactive	Active	inactive	Active	Active	Active	Active	inactive	Activity [3]: 40%; inhibition [22]: Active
CO[C@@H]1[C@H](OC(=O)N[C@@H](C(N)=O)C(C)C)CC[C@]2(CO2)[C@H]1[C@@]1(C)O[C@@H]1CCC(C)(C)O	–	–	–	–	90	–	–	–	–	–	–	–	–	–	–	–	–	–	–	–	–
CO[C@@H]1[C@H](OC(=O)N[C@@H](C(N)=O)C(C)(C)O)CC[C@]2(CO2)[C@H]1[C@@]1(C)O[C@@H]1CC=C(C)C	26.7	26.7	26.7	26.7	1	26.7	Active	Active	Active	Active	Active	Active	Active	Active	Active	Active	Active	Active	Active	Active	inhibition [22]: Active
CO[C@@H]1[C@H](OC(=O)N[C@@H](C(N)=O)C(C)C)CC[C@]2(CO2)[C@H]1[C@@]1(C)O[C@@H]1C/C=C(\C)CO	17.6	17.6	17.6	17.6	9	17.6	inactive	Active	Active	Active	inactive	Active	inactive	Active	inactive	Active	Active	Active	Active	inactive	Activity [3]: 90%; inhibition [22]: Active

Now from value to compound, other results behind:

Retention_time [4] [min]	Retention_time [5] [min]	Retention_time [10] [min]	Retention_time [13] [min]	Activity [15] [%]	Retention_time [20] [min]	Compound	inhibition [1]	inhibition [2]	inhibition [6]	inhibition [7]	inhibition [8]	inhibition [9]	inhibition [11]	inhibition [12]	inhibition [14]	inhibition [16]	inhibition [17]	inhibition [18]	inhibition [19]	inhibition [21]	other results
–	–	–	–	39	–	CO[C@@H]1[C@H](OC(=O)N[C@@H](C(N)=O)C(C)(C)O)CC[C@]2(CO2)[C@H]1[C@@]1(C)O[C@@H]1C[C@@H]1OC1(C)C	–	–	–	–	–	–	–	–	–	–	–	–	–	–	–
–	–	–	–	6	–	CO[C@@H]1[C@H](OC(=O)N[C@@H](C(N)=O)C(C)(C)O)CC[C@]2(CO2)[C@H]1[C@@]1(C)O[C@@H]1C[C@H]1OC1(C)C	–	–	–	–	–	–	–	–	–	–	–	–	–	–	–
20.8	20.8	20.8	20.8	10	20.8	CO[C@@H]1[C@H](OC(=O)N[C@@H](C(N)=O)C(C)C)CC[C@]2(CO2)[C@H]1[C@@]1(C)O[C@@H]1C[C@H]1OC1(C)C	inactive	Active	Active	Active	inactive	Active	inactive	Active	inactive	Active	Active	Active	Active	inactive	Activity [3]: 90%; inhibition [22]: Active
